Data published in ChEMBL document CHEMBL1140884, “Oligodeoxyribonucleotide-based antagonists for Toll-like receptors 7 and 9” (2009).
The source made the active and inactive calls. No cut-off for these calls is given here.

Tests used:
[1] = molecular target: Toll-like receptor 7 (Homo sapiens) (UniProt Q9NYK1); assay: Antagonist activity at TLR7/8 in human PBMC assessed as inhibition of 5'-UGCUGUUCUG-X-GUCUUGUCGU-5'-induced NF-kappaB activation in human PBMC at 400 ug/mL treated 1 hr before induction measured after 2 hrs
Toll-like receptor 7 (Homo sapiens), sequence (Q9NYK1 whole entry, looked up): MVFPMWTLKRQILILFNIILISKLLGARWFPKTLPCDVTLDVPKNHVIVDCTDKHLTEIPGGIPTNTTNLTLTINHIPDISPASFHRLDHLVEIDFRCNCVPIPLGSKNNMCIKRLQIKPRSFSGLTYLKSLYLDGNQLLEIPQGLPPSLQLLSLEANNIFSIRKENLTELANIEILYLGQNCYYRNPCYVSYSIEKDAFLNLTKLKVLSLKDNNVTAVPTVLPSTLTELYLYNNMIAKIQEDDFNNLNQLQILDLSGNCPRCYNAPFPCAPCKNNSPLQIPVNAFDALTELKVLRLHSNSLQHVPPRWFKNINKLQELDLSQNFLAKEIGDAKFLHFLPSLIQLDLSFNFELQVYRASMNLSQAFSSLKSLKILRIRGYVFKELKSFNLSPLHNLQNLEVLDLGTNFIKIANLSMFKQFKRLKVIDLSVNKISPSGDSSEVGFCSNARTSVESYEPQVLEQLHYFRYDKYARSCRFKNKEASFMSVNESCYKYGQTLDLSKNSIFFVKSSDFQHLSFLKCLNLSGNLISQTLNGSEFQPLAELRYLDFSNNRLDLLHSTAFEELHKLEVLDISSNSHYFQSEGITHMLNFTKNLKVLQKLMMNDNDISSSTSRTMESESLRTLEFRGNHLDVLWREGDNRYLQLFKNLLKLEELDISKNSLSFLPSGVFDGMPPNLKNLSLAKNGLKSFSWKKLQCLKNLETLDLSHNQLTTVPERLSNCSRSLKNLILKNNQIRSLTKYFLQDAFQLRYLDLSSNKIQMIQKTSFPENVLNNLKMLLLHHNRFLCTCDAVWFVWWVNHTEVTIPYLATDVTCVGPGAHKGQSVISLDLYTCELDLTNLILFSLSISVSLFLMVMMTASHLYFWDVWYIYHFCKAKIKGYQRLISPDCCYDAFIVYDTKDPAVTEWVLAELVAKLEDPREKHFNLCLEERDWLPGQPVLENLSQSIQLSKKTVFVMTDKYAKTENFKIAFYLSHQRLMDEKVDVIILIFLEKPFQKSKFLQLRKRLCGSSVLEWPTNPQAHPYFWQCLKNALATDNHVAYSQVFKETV

PBMC [2] = assay: Inhibition of 5'-TCTGTCRTTCT-X-TCTTRCTGTCT-5'-induced human PBMC proliferation treated 72 hrs before induction; format: functional, cell-based
PBMC [3] = assay: Induction of MIG secretion in human PBMC; format: functional, cell-based
Outline: (§1)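 Human PBMCs (5×10^6/mL; 1×10^6 per well) were cultured 24 h with TLR9 agonist 5 µg/mL or TLR7/8 agonist 100 µg/mL, alone or with antagonist at 1:4. Compounds were dissolved in PBS. Supernatant cytokines were measured by Luminex human 25-plex bead assay. One representative donor of six.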

PBMC [4] = assay: Inhibition of 5'-UGCUGUUCUG-X-GUCUUGUCGU-5'-induced cytokines secretion in human PBMC at 1:5 agonist to drug ratio; format: functional, cell-based
Outline: (§2)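 Human PBMCs isolated from healthy volunteer blood by Ficoll gradient, cultured at 1×10^6/200 μL in supplemented RPMI 1640 with 10% heat-inactivated FBS. Treated for 24 h with agonist and/or antagonist dissolved in PBS; TLR9 agonist at 5 μg/mL, TLR7/8 agonist at 100 μg/mL. Supernatant cytokines/chemokines by Luminex human 25-plex bead assay; unstimulated cells as control.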

PBMC [5] = assay: Induction of MCP1 secretion in human PBMC; format: functional, cell-based
Outline: as §1

PBMC [6] = assay: Inhibition of 5'-TCTGTCRTTCT-X-TCTTRCTGTCT-5'-induced chemokines secretion in human PBMC at 1:5 agonist to drug ratio; format: functional, cell-based
Outline: as §2

[7] = molecular target: T1, Toll-like receptor 9 (Homo sapiens) (UniProt Q9NR96); assay: Antagonist activity at TLR9 in human PBMC assessed as inhibition of 5'-TCTGTCRTTCT-X-TCTTRCTGTCT-5'-induced NF-kappaB activation at 40 ug/mL treated 1 hr before induction measured after 2 hrs; format: functional
T1 sequence (whole entry): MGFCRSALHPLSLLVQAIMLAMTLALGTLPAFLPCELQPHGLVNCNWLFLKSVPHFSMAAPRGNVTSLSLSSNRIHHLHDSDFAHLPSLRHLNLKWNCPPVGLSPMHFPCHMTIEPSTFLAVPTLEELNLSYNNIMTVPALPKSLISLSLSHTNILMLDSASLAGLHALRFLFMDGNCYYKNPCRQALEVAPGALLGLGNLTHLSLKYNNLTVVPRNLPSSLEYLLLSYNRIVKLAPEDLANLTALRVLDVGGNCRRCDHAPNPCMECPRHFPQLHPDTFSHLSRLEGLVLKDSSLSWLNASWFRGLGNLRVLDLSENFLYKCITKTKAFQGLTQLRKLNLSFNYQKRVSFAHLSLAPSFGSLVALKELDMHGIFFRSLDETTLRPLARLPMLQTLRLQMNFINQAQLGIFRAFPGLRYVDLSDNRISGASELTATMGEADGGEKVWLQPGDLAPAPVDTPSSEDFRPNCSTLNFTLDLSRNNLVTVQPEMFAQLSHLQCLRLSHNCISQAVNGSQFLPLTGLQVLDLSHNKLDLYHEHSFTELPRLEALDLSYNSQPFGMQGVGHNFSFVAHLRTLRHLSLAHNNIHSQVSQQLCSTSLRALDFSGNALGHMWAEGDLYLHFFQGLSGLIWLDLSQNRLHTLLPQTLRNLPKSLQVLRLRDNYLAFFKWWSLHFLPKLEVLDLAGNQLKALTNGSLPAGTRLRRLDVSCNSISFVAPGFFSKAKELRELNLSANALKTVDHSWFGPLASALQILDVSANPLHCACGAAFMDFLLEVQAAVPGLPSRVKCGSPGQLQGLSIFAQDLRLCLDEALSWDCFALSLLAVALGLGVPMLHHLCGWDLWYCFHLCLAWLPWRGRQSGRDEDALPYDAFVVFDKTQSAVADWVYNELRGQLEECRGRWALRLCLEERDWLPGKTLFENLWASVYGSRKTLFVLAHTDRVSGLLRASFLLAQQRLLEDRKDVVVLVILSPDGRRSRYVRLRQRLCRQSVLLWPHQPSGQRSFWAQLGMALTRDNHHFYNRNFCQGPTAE
Outline: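 Human PBMCs plated at 1×10^7 cells/well were preincubated with antagonist at the indicated concentrations for 1 h. TLR9 or TLR7/8 agonist was then added for 2 h. Nuclear extracts were analysed for NF-κB by EMSA. One representative donor of three.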

PBMC [8] = assay: Inhibition of 5'-UGCUGUUCUG-X-GUCUUGUCGU-5'-induced chemokines secretion in human PBMC at 1:5 agonist to drug ratio; format: functional, cell-based
Outline: as §2

PBMC [9] = assay: (§3) Induction of IP10 secretion in human PBMC; format: functional, cell-based
Outline: as §1

PBMC [10] = assay: as §3; format: functional, cell-based; remark: listed apart in the source
Outline: as §1

[11] = molecular target: T2, Toll-like receptor 9 (Mus musculus) (UniProt Q9EQU3); assay: Antagonist activity at mouse TLR9 expressed in HEK293 cells assessed as inhibition of 5'-CTATCTGTCGTTCTCTGT-3'-induced NF-kappaB activation by SEAP reporter gene assay; format: functional, cell-based
T2 sequence (whole entry): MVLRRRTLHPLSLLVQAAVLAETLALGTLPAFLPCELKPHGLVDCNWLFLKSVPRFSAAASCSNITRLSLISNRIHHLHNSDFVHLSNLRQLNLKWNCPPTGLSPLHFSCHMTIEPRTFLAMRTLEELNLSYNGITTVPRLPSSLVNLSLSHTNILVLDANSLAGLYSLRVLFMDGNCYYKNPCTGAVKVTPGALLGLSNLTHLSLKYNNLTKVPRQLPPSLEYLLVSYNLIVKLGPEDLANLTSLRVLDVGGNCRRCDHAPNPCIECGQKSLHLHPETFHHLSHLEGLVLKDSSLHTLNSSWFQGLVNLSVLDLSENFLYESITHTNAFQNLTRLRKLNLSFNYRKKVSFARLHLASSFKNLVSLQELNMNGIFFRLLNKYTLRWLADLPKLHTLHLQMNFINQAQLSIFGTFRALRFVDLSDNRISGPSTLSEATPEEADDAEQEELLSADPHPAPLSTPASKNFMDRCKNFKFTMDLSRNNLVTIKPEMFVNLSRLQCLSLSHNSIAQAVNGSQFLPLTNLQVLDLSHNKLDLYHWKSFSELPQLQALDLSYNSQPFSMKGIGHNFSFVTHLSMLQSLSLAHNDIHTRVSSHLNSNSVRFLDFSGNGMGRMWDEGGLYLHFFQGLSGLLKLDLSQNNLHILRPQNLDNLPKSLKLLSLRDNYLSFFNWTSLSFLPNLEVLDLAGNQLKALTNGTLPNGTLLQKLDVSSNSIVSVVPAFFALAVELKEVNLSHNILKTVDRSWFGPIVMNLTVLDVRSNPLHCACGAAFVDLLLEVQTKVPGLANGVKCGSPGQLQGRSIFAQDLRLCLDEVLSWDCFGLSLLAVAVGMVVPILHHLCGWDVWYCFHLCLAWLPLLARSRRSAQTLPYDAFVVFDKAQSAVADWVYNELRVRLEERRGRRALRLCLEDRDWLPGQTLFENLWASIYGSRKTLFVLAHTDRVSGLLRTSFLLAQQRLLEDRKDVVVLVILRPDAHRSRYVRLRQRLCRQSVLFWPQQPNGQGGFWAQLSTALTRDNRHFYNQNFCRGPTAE
Outline: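 Mouse TLR9-HEK293 cells were transfected with a SEAP reporter for 6 h. They were then stimulated for 18 h with agonist (0.25 or 0.5 µg/mL) plus increasing antagonist concentrations or set agonist:antagonist ratios. Quanti-Blue read-out, reported as % NF-κB activity with agonist alone as 100%.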

PBMC [12] = assay: Induction of MIP1beta secretion in human PBMC; format: functional, cell-based
Outline: as §1

PBMC [13] = assay: Induction of IL6 secretion in human PBMC; format: functional, cell-based
Outline: as §1

[14] = molecular target: T2, Toll-like receptor 9 (Mus musculus); assay: Agonist activity at mouse TLR9 expressed in HEK293 cells assessed as activation of NF-kappaB at 10 ug/mL by SEAP reporter gene assay; format: functional, cell-based
Outline: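 HEK293 cells stably expressing mouse TLR9 were transiently transfected with a SEAP reporter for 6 h. Compounds were added at 10 µg/mL for 18 h. SEAP was read with Quanti-Blue substrate and expressed as fold change in NF-κB activity.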

PBMC [15] = assay: Induction of TNFalpha secretion in human PBMC; format: functional, cell-based
Outline: as §1

PBMC [16] = assay: Induction of IL12 secretion in human PBMC; format: functional, cell-based
Outline: as §1

PBMC [17] = assay: Inhibition of 5'-TCTGTCRTTCT-X-TCTTRCTGTCT-5'-induced cytokines secretion in human PBMC at 1:5 agonist to drug ratio; format: functional, cell-based
Outline: as §2

PBMC [18] = assay: Induction of IFN-gamma secretion in human PBMC; format: functional, cell-based
Outline: as §1

PBMC [19] = assay: Induction of IFNalpha secretion in human PBMC; format: functional, cell-based
Outline: as §1

[20] = molecular target: T1, Toll-like receptor 9 (Homo sapiens); assay: Agonist activity at TLR9 in human PBMC assessed as NF-kappaB activation at 5 ug/mL; format: functional
Outline: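 Human PBMCs from healthy-donor blood (Ficoll) plated at 1×10^7 cells/well, stimulated for 2 h. Nuclear extracts analysed for NF-κB binding by EMSA on native polyacrylamide gels with autoradiography. One representative donor of three.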

Row | Activity [1] | Activity [7] | Activity [11] | Activity [14] | Activity [20] | Structure (SMILES) | Activity (PBMC [2]) | Activity (PBMC [3]) | Activity (PBMC [4]) | Activity (PBMC [5]) | Activity (PBMC [6]) | Activity (PBMC [8]) | Activity (PBMC [9]) | Activity (PBMC [10]) | Activity (PBMC [12]) | Activity (PBMC [13]) | Activity (PBMC [15]) | Activity (PBMC [16]) | Activity (PBMC [17]) | Activity (PBMC [18]) | Activity (PBMC [19])
1 | Active | Active | Active | inactive |  | CO[C@@H]1[C@H](OP(=O)(S)OC[C@H]2O[C@@H](n3ccc(N)nc3=O)C[C@@H]2OP(=O)(S)OC[C@H]2O[C@@H](n3ccc4c(=O)[nH]c(N)nc43)C[C@@H]2OP(=O)(S)OC[C@H]2O[C@@H](n3cc(C)c(=O)[nH]c3=O)C[C@@H]2OP(=O)(S)OC[C@H]2O[C@@H](n3cc(C)c(=O)[nH]c3=O)C[C@@H]2OP(=O)(S)OC[C@H]2O[C@@H](n3ccc(N)nc3=O)C[C@@H]2OP(=O)(S)OC[C@H]2O[C@@H](n3cc(C)c(=O)[nH]c3=O)C[C@@H]2OP(=O)(S)OC[C@H]2O[C@@H](n3ccc(N)nc3=O)C[C@@H]2OP(=O)(S)OC[C@H]2O[C@@H](n3cc(C)c(=O)[nH]c3=O)C[C@@H]2OP(=O)(S)OC[C@H]2O[C@@H](n3cnc4c(=O)[nH]c(N)nc43)C[C@@H]2OP(=O)(S)OC[C@H]2O[C@@H](n3cc(C)c(=O)[nH]c3=O)C[C@@H]2O)[C@@H](COP(=O)(S)O[C@H]2[C@@H](OC)[C@H](n3cnc4c(=O)[nH]c(N)nc43)O[C@@H]2COP(=O)(S)O[C@H]2C[C@H](n3cc(C)c(=O)[nH]c3=O)O[C@@H]2COP(=O)(S)O[C@H]2C[C@H](n3ccc(N)nc3=O)O[C@@H]2COP(=O)(S)O[C@H]2C[C@H](n3cc(C)c(=O)[nH]c3=O)O[C@@H]2COP(=O)(S)O[C@H]2C[C@H](n3cnc4c(N)ncnc43)O[C@@H]2COP(=O)(S)O[C@H]2C[C@H](n3cc(C)c(=O)[nH]c3=O)O[C@@H]2COP(=O)(S)O[C@@H]2[C@H](O)[C@@H](n3ccc(N)nc3=O)O[C@H]2CO)O[C@H]1n1ccc(=O)[nH]c1=O (stereo not given in full) | Active | inactive | Active | inactive | Active | Active | inactive | inactive | inactive | inactive | inactive | inactive | Active | inactive | inactive
2 |  |  |  |  | Active | Cc1cn([C@H]2C[C@H](OP(=O)(S)OC[C@H]3O[C@@H](n4ccc(N)nc4=O)C[C@@H]3OP(=O)(S)OC[C@H]3O[C@@H](n4cc(C)c(=O)[nH]c4=O)C[C@@H]3OP(=O)(S)OC[C@H]3O[C@@H](n4cnc5c(=O)[nH]c(N)nc54)C[C@@H]3OP(=O)(S)OC[C@H]3O[C@@H](n4cc(C)c(=O)[nH]c4=O)C[C@@H]3OP(=O)(S)OC[C@H]3O[C@@H](n4ccc(N)nc4=O)C[C@@H]3OP(=O)(S)OC[C@H]3O[C@@H](n4ccc5c(N)ncnc54)C[C@@H]3OP(=O)(S)OC[C@H]3O[C@@H](n4cc(C)c(=O)[nH]c4=O)C[C@@H]3OP(=O)(S)OC[C@H]3O[C@@H](n4cc(C)c(=O)[nH]c4=O)C[C@@H]3OP(=O)(S)OC[C@H]3O[C@@H](n4ccc(N)nc4=O)C[C@@H]3OP(=O)(S)OC[C@H]3O[C@@H](n4cc(C)c(=O)[nH]c4=O)C[C@@H]3OP(=O)(S)OCC(O)COP(=O)(S)O[C@H]3C[C@H](n4cc(C)c(=O)[nH]c4=O)O[C@@H]3COP(=O)(S)O[C@H]3C[C@H](n4ccc(N)nc4=O)O[C@@H]3COP(=O)(S)O[C@H]3C[C@H](n4cc(C)c(=O)[nH]c4=O)O[C@@H]3COP(=O)(S)O[C@H]3C[C@H](n4cc(C)c(=O)[nH]c4=O)O[C@@H]3COP(=O)(S)O[C@H]3C[C@H](n4ccc5c(=O)[nH]c(N)nc54)O[C@@H]3COP(=O)(S)O[C@H]3C[C@H](n4ccc(N)nc4=O)O[C@@H]3COP(=O)(S)O[C@H]3C[C@H](n4cc(C)c(=O)[nH]c4=O)O[C@@H]3COP(=O)(S)O[C@H]3C[C@H](n4cnc5c(=O)[nH]c(N)nc54)O[C@@H]3COP(=O)(S)O[C@H]3C[C@H](n4cc(C)c(=O)[nH]c4=O)O[C@@H]3COP(=O)(S)O[C@H]3C[C@H](n4ccc(N)nc4=O)O[C@@H]3COP(=O)(S)O[C@H]3C[C@H](n4cc(C)c(=O)[nH]c4=O)O[C@@H]3CO)[C@@H](CO)O2)c(=O)[nH]c1=O (stereo not given in full) |  | Active |  | Active |  |  | Active | Active | Active | Active | Active | Active |  | Active | Active
